Activity calls are given as the source filed them. No cut-off for these calls is given here.

The subject of one assay is MCF7. Nature of the assay: Antiproliferative activity against human MCF7 cells assessed as suppression of cell viability by MTT assay. The format is functional, cell-based. In a few lines: (§1)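 Cancer lines seeded 5000/well and nonmalignant PrEC/MEC 8000/well in 10% FBS, 24 h before treatment. Compound exposure 24 h in 5% FBS medium, 0.1% final DMSO. MTT (0.25 mg/mL) for 1 h at 37°C, dye solubilized in DMSO, absorbance read at 570 nm. Mean ± SD, n = 6.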
Background: Formazan colour is commonly taken as a measure of viable cells.

The test system of assay [1] is PC-3. Nature of the assay: Reduction in EGFR concentration in human PC3 cells after 24 hrs by Western blot analysis. The format is functional, cell-based. In a few lines: (§2)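 PC-3 versus stable PC-3/CA-ILK, or SKBR3 versus transient SKBR3/CA-ILK (electroporation, used 48 h after), treated 24 h in 5% FBS medium; immunoblotting with ECL; representative of three experiments.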
On the technique in general: In western blotting, separated proteins are transferred to a membrane and probed.

The next assay relates to LNCaP. Nature of the assay: Antiproliferative activity against human LNCAP cells assessed as suppression of cell viability by MTT assay. It counts as functional, cell-based. In a few lines:
as §1

The subject of assay [2] is PC-3. Nature of the assay: Antiproliferative activity against human PC3 cells expressing constitutively active ILK assessed as cell viability by MTT assay. It counts as functional, cell-based. In a few lines:
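Stable PC-3 clones expressing GFP-CA-ILK (or GFP), made by electroporation, G418 250 μg/mL for one week and GFP sorting. Treated 24 h in 5% FBS medium. Viability by MTT, 0.25 mg/mL, 1 h at 37°C, A570. n = 6, mean ± SD.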

Assay [3] concerns the target Focal adhesion kinase 1 (Homo sapiens) (UniProt Q05397). Nature of the assay: Inhibition of FAK in human PC3 cells assessed as decrease in auto-phosphorylation at Tyr-397 by Western blot analysis. The format is cell-based. As to conditions: PC-3. In a few lines: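 PC-3 cells exposed to graded concentrations for 24 h in 5% FBS medium. Immunoblotting for phospho-Tyr397-FAK, ERK1/2, p38 and JNK. Lysis in 1% SDS buffer, primary antibody 1:1000 at 4°C for 2 h, ECL. Three independent experiments.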

The test system of assay [4] is PC-3. Nature of the assay: Reduction in YB-1 mRNA expression in human PC3 cells after 24 hrs by RT-PCR analysis. The format is functional, cell-based. In a few lines: (§3)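 PC-3, PC-3/CA-ILK, SKBR3 and SKBR3/CA-ILK cells treated 24 h in 5% FBS medium; total RNA from 1 × 10^6 cells by Trizol, 1 μg reverse-transcribed, then PCR with gene-specific primers and β-actin reference.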

The test system of assay [5] is PC-3. Nature of the assay: Reduction in EGFR mRNA expression in human PC3 cells after 24 hrs by RT-PCR analysis. The format is functional, cell-based. In a few lines: as §3
Assay [6] relates to PC-3. Nature of the assay: Reduction in YB-1 concentration in human PC3 cells expressing constitutively active ILK after 24 hrs by Western blot analysis. It counts as functional, cell-based. In a few lines:
as §2

Assay [7] deals with RAC-alpha serine/threonine-protein kinase (Homo sapiens) (UniProt P31749). Nature of the assay: Inhibition of Akt at 5 uM assessed as remaining activity. In a few lines: (§4)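 Panel of 20 recombinant kinases, profiled by a commercial vendor.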
Assay [8] deals with PC-3. Nature of the assay: Induction of apoptosis in human PC3 cells assessed as early apoptotic cells at 4 uM by annexin V/PI staining (reference value: 5.6%). It counts as functional.
Assay [9] has as its target 3-phosphoinositide-dependent protein kinase 1 (Homo sapiens) (UniProt O15530). Nature of the assay: Inhibition of PDK1 at 5 uM assessed as remaining activity.
Assay [10] relates to PC-3. Nature of the assay: Induction of apoptosis in human PC3 cells assessed as late apoptotic cells at 1 uM by annexin V/PI staining (reference value: 9.8%). The format is functional.
The target of assay [11] is Tyrosine-protein kinase ZAP-70 (Homo sapiens) (UniProt P43403). Nature of the assay: Inhibition of ZAP70 at 5 uM assessed as remaining activity.
The next assay concerns SK-BR-3. Nature of the assay: Reduction in HER2 concentration in human SKBR3 cells expressing constitutively active ILK after 24 hrs by Western blot analysis. The format is functional, cell-based. In a few lines:
as §2

In assay [12] the test system is PC-3. Nature of the assay: Suppression of tumor growth in human PC3 cells xenografted in nude mouse at 25 mg/kg/day, po administered for 35 days relative to control. The format is functional. In a few lines: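 Male NCr athymic nude mice, s.c. 0.5 × 10^6 PC-3 cells in 50% Matrigel; established tumors randomized (n=6) to daily oral gavage in 0.5% methylcellulose/0.1% Tween 80 in water, 10 μL/g, 35 days; weekly caliper volume = width² × length × 0.52; mean ± SEM, ANOVA or t-test.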
For orientation: Xenograft models place foreign cells or tissue in a host animal.

In another assay the target is Scaffold protein ILK (Homo sapiens, UniProt Q13418). Nature of the assay: (§5) Inhibition of human ILK activity assessed myelin basic protein phosphorylation by radiometric kinase assay in the presence of [gamma 32P]ATP. In a few lines: (§6)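 ILK immunoprecipitated from EGF-pretreated (100 ng/mL, 2 h) PC-3 lysates with protein A/G agarose; reaction in 25 μL with 5 μg MBP and 2.5 μCi [γ-32P]ATP, 30°C for 25 min; SDS-PAGE, autoradiography, densitometry versus DMSO control; mean ± SD, n = 3.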

Assay [13] concerns the target T1, Scaffold protein ILK (Homo sapiens) (UniProt Q13418).
T1 sequence (whole entry): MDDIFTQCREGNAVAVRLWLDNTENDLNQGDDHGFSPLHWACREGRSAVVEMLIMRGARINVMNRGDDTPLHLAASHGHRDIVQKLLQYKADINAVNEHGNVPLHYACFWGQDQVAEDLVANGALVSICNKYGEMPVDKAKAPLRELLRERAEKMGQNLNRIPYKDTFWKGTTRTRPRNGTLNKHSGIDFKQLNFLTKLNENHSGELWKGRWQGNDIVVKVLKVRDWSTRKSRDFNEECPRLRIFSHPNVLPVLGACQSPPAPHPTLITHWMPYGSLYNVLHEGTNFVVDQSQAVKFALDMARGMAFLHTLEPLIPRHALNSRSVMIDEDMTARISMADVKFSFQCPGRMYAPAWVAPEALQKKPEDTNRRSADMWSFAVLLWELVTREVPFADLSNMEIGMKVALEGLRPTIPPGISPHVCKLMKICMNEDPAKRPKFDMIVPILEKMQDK
The assay is described as §5. In a few lines:
as §6

For assay [14], the system named is PC-3. Nature of the assay: Induction of autophagy in human PC3 cells expressing Atg5 siRNA assessed as LC3-II conversion by Western blot analysis. It counts as functional, cell-based. In a few lines:
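Transient Atg5 siRNA transfection of PC-3 by electroporation, cells used 48 h later, then treated. LC3-II conversion detected by immunoblot: SDS lysis, antibody 1:1000 at 4°C for 2 h, ECL. Representative of three independent experiments.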

Assay [15] deals with PC-3. Nature of the assay: Induction of apoptosis in human PC3 cells up to 2 uM after 48 hrs by flow cytometry. It counts as functional, cell-based.
For assay [16], the system named is PC-3. Nature of the assay: Induction of apoptosis in human PC3 cells assessed as late apoptotic cells at 4 uM by annexin V/PI staining (reference value: 9.8%). The format is functional.
Assay [17] has as its target Glycogen synthase kinase-3 beta (Homo sapiens) (UniProt P49841). Nature of the assay: Inhibition of GSK3-beta at 5 uM assessed as remaining activity. In a few lines: as §4
Assay [18] concerns the target Proto-oncogene tyrosine-protein kinase ROS (Homo sapiens) (UniProt P08922). Nature of the assay: Inhibition of Ros at 5 uM assessed as remaining activity.
For assay [19], the target named is Tyrosine-protein kinase JAK2 (Homo sapiens) (UniProt O60674). Nature of the assay: Inhibition of Jak2 at 5 uM assessed as remaining activity. In a few lines:
as §4

Chain of RAC-alpha serine/threonine-protein kinase (Homo sapiens) (P31749 whole entry): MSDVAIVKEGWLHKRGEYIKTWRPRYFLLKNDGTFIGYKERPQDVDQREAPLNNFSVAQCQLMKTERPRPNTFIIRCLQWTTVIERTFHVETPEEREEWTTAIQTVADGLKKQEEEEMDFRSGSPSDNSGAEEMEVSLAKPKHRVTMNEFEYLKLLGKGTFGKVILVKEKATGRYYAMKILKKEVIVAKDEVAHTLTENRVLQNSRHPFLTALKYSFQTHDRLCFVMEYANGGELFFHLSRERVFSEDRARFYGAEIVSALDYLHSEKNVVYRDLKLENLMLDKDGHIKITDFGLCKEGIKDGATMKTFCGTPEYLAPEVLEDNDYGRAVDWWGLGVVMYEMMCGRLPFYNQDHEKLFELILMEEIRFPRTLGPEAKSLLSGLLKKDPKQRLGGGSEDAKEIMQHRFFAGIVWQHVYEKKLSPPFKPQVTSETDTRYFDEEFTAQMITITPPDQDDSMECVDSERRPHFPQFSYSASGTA
Chain of 3-phosphoinositide-dependent protein kinase 1 (Homo sapiens) (O15530 whole entry, looked up): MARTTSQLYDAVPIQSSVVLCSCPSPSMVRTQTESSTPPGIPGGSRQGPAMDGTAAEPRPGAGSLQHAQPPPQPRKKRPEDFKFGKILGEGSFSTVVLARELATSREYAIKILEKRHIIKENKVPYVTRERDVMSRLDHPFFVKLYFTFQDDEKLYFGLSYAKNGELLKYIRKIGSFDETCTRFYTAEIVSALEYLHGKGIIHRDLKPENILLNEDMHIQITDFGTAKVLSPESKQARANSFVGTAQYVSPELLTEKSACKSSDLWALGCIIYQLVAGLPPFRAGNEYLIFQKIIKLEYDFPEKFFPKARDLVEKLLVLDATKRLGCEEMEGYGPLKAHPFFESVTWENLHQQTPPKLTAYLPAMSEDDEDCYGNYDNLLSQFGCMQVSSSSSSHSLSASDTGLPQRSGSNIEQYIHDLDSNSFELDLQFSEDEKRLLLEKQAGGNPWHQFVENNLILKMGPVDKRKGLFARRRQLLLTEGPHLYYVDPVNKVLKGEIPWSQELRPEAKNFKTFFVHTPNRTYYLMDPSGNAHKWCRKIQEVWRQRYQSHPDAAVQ
Chain of Tyrosine-protein kinase ZAP-70 (Homo sapiens) (P43403 whole entry): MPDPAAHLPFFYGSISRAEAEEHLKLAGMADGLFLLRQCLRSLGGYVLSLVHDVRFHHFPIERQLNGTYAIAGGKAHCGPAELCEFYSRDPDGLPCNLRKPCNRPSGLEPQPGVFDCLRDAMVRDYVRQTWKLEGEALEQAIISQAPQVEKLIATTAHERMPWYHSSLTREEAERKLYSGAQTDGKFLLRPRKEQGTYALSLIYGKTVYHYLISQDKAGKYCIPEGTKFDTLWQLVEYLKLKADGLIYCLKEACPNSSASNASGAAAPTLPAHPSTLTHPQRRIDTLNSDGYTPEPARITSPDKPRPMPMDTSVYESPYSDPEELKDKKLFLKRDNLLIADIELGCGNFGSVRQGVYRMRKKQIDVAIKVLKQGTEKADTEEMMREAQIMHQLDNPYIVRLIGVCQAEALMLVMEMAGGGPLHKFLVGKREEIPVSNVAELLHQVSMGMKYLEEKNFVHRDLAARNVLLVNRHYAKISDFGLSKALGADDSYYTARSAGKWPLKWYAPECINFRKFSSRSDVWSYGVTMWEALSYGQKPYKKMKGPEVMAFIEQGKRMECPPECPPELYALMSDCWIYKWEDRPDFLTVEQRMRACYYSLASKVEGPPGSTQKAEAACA
Chain of Proto-oncogene tyrosine-protein kinase ROS (Homo sapiens) (P08922 whole entry): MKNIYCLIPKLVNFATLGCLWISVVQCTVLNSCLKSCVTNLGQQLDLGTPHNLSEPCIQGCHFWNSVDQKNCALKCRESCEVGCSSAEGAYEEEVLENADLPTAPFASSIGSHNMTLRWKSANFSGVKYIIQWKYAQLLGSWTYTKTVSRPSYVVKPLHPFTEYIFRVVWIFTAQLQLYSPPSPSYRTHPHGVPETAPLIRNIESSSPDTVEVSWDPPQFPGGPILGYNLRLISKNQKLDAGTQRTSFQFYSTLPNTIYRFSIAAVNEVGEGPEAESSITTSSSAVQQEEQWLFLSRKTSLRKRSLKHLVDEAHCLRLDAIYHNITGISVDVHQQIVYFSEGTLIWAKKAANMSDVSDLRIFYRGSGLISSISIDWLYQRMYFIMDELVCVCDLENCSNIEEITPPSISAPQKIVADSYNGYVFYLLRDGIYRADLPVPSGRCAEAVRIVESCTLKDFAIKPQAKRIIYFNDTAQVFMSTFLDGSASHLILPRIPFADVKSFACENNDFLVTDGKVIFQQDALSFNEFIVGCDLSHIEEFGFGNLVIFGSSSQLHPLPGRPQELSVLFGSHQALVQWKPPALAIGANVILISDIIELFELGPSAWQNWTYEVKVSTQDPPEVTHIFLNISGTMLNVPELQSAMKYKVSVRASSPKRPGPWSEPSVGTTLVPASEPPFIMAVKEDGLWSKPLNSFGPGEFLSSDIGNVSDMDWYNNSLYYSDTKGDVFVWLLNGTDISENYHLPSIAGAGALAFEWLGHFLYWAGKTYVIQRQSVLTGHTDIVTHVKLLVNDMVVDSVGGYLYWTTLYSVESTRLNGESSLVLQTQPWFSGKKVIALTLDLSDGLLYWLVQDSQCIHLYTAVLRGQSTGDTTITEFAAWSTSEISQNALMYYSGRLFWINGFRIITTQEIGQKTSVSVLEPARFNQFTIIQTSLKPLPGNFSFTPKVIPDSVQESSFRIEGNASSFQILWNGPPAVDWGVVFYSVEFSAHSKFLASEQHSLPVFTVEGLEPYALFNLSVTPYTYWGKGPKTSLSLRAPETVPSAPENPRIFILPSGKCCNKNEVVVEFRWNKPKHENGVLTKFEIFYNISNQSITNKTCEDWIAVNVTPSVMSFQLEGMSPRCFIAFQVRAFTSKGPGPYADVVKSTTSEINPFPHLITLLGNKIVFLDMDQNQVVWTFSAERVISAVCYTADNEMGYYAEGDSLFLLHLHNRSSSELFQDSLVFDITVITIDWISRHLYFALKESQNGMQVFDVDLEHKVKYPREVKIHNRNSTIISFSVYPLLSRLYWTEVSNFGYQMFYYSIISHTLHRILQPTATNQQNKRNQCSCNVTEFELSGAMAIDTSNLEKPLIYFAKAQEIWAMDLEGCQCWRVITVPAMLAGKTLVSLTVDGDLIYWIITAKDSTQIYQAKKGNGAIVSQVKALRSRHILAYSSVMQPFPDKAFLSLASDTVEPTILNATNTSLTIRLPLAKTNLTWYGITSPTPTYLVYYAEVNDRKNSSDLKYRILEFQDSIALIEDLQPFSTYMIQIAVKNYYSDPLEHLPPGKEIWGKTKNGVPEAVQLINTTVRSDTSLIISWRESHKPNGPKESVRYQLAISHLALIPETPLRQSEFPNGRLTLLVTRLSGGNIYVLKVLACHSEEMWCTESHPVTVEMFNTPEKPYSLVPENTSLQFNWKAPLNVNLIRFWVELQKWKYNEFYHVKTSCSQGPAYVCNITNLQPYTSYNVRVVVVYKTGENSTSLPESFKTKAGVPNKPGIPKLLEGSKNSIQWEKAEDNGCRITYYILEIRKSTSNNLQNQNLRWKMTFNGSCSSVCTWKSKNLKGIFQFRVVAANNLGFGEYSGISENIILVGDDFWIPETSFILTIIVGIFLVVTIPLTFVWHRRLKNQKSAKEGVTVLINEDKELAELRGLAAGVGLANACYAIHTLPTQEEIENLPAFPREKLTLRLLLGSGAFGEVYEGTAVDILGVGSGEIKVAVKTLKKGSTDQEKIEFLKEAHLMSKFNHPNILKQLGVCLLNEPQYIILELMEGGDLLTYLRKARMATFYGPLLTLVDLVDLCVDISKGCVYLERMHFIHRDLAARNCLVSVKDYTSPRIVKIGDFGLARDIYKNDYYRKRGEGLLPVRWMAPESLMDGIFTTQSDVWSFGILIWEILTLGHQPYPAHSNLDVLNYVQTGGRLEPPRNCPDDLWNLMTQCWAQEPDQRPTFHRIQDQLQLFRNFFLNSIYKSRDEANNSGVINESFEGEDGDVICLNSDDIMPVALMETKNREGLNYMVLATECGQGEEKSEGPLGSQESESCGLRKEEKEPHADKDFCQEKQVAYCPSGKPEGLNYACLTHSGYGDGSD
Chain of Focal adhesion kinase 1 (Homo sapiens) (Q05397 2-1052 limits assumed): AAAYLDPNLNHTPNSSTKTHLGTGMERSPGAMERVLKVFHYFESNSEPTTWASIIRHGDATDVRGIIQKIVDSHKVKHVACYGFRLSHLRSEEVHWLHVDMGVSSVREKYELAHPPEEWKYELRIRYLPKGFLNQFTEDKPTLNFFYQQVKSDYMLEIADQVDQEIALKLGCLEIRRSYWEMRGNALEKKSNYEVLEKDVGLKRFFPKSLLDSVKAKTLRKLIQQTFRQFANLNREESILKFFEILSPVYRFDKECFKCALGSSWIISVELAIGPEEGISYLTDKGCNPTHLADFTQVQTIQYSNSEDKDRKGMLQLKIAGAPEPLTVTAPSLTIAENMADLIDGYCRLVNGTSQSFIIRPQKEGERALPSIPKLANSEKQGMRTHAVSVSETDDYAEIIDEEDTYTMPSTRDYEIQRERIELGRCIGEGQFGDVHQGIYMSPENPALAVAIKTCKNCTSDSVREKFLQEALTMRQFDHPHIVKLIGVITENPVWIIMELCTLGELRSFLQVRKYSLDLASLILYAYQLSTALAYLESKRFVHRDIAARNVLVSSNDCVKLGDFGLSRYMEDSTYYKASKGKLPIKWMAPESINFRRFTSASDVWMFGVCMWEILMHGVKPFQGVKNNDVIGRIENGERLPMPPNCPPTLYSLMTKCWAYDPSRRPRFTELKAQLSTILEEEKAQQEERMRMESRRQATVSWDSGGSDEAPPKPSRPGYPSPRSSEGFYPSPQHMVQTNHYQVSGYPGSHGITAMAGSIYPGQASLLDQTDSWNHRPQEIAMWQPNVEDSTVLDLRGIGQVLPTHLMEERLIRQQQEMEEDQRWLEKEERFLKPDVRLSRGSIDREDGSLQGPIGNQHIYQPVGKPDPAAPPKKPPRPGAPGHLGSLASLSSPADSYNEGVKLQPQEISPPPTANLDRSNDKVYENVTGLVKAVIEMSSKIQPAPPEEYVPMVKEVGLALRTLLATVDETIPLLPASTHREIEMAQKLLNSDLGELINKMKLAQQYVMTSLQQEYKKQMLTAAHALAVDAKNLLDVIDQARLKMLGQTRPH

Take `CNC(=O)CCc1cc(-c2ccc(-c3ccc(C(F)(F)F)cc3)cc2)n(-c2ccc(N3CCNCC3)cc2)n1`: the IC50 (commonly the concentration that inhibits the measured activity by half) in the assay with MCF7 was determined as 2.5 µM; in the assay on LNCaP it was 1.6 µM; on Scaffold protein ILK, 0.6 µM. The Activity result with PC-3 [1] was “Dose-dependent effect”; in the assay with PC-3 [4], “Dose-dependent effect”; with PC-3 [5], “Dose-dependent effect”; in assay [7] it was 88%; in the assay on PC-3 [8] it was 25.2%; in assay [9], 94%. In addition, the Activity stood at 10.1% in the assay on PC-3 [10]; 104% in assay [11]; 48% with PC-3 [12]; 19.1% in the assay with PC-3 [16]; 142% in [17]; 103% in assay [18]. Moreover, the Activity in assay [19] was found to be 114%. The inhibition result (with PC-3 [2]; in assay [3]) was “inactive” throughout. The result in the assay with PC-3 [6], with SK-BR-3, with PC-3 [14] and with PC-3 [15] was inactive. Further, the inhibition result in assay [13] is “Dose-dependent effect”.
